# Results as given in ChEMBL document CHEMBL1649062, “Integration of lead optimization with crystallography for a membrane-bound ion channel target: discovery of a new class of AMPA receptor positive allosteric modulators” (J Med Chem, 2011).
# Activity calls are given as the source filed them.
# What was measured:
# Glutamate receptor 2 [1] = target: T1, Glutamate receptor 2 (Homo sapiens, UniProt P42262); assay: Allosteric modulation of human recombinant GluA2 receptor flip isoform expressed in HEK293 cells assessed as potentiation of glutamate-induced calcium influx by Fluo-4/FLIPR method relative to cyclothiazide; format: cell-based
# In short: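 Stable GluA2 flip (unedited) cells seeded to confluence 2-3 days before assay; washed in HEPES buffer (145 NaCl, 5 KCl, 2 CaCl2, 1 MgCl2, 5.5 glucose, pH 7.3), loaded with 2 μM Fluo4-AM 60 min at room temperature. FLIPR dual addition: compound 5 min before 100 μM glutamate; fluorescence rise expressed against maximal cyclothiazide response, fitted pEC50 and Asym max; n ≥ 3.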
# [2] = Inhibition of human CYP450 by fluorescence assay; format: ADME
# In short: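 Recombinant human CYP1A2, 2C9, 2C19, 2D6 and 3A4 bactosomes (0.1 mg/mL protein) preincubated 10 min at 37 °C in 50 mM potassium phosphate pH 7.4 with test compound (0.1–10 μM, methanol 3–4.5% final) and fluorogenic probe: ethoxyresorufin 0.5 μM (1A2), FCA 50 μM (2C9), BMC 10 μM (2C19), MMC 10 μM (2D6), DEF 1 μM or 7-BQ 25 μM (3A4). NADPH-regenerating system added; fluorescent metabolite read 10 min; rate as % control; IC50 fitted; triplicate.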
# in vivo = details: rat, brain and blood, po, 3 mg/kg
# [3] = Cmax in rat at 3 mg/kg, po; format: ADME, organism-based; set-up: dose 3 mg/kg, route oral; details: in vivo
# [4] = Apparent permeability of the compound; format: ADME; details: not told
# In short: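 Artificial membrane permeability: donor holds 10 mM sample in pH 7.05 phosphate buffer with 0.5% hydroxypropylcyclodextrin. Membrane is 1.8% phosphatidylcholine and 1% cholesterol in decane. Donor and acceptor concentrations measured by LCMS after 3 h at room temperature; permeability expressed in nm/s.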
# [5] = Kinetic solubility of the compound in phosphate buffered saline of pH 7.4; format: physicochemical
# In short: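 Kinetic solubility: 10 mM DMSO stock, 5 μL diluted to 100 μL with pH 7.4 phosphate-buffered saline, equilibrated 1 h at room temperature, filtered, filtrate quantified by calibrated flow-injection chemiluminescent nitrogen detection.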
# Glutamate receptor 2 [6] = target: T1, Glutamate receptor 2; assay: Allosteric modulation of human recombinant GluA2 receptor flip isoform expressed in HEK293 cells assessed as potentiation of glutamate-induced calcium influx by Fluo-4/FLIPR method; format: cell-based
# In short: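 Stable GluA2 flip (unedited) cell line grown in DMEM/F12 with 10% FBS and seeded to confluence 2-3 days before use. Cells washed in HEPES buffer (pH 7.3) and loaded with 2 μM Fluo-4 AM for 60 min at room temperature. On FLIPR, compound was added 5 min before 100 μM glutamate. pEC50 and asymptotic maximum are relative to the maximal response to cyclothiazide, n ≥ 3.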
# [7] = Clearance in rat at 3 mg/kg, po; format: ADME, organism-based; set-up: dose 3 mg/kg, route oral; details: in vivo
# In short: (§1)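 Rats dosed orally at 3 mg/kg; blood sampled via the hepatic portal vein and heart. Estimated clearance derived from in vivo hepatic extraction, taking rat liver blood flow as 85 (mL/min)/kg.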
# Brain [8] = assay: Brain tissue binding in rat at 3 mg/kg, po; format: ADME, organism-based; set-up: dose 3 mg/kg, route oral; details: in vivo
# [9] = Plasma protein binding in rat at 3 mg/kg, po; format: ADME, organism-based; set-up: dose 3 mg/kg, route oral; details: read-out: PPB (converted)
# [10] = AUC ( 0 to t) in rat at 3 mg/kg, po; format: ADME, organism-based, Plasma; set-up: dose 3 mg/kg, route oral; details: plasma
# [11] = Distribution coefficient, log D of the compound; format: physicochemical; details: octanol/water
# Cytochrome P450 2C9 = Cytochrome P450 2C9 (Homo sapiens, UniProt P11712); assay: Inhibition of human CYP2C9 by fluorescence assay; format: ADME
# In short: (§2)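 Recombinant human CYP bactosomes (0.1 mg/mL) in 50 mM potassium phosphate pH 7.4, preincubated 10 min at 37 °C with test compound (0.1-10 μM, 7 concentrations) and fluorogenic substrate. Substrates: ethoxyresorufin 0.5 μM (1A2), FCA 50 μM (2C9), BMC 10 μM (2C19), MMC 10 μM (2D6), DEF 1 μM or 7-BQ 25 μM (3A4). Reaction started with NADPH regenerating system; metabolite formation read over 10 min. IC50 from percent of control rate; miconazole control; triplicate.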
# Cytochrome P450 2D6 = Cytochrome P450 2D6 (Homo sapiens, UniProt P10635); assay: Inhibition of human CYP2D6 by fluorescence assay; format: ADME; in short: as §2
# Cytochrome P450 3A4 = Cytochrome P450 3A4 (Homo sapiens, UniProt P08684); assay: Inhibition of human CYP3A4 by fluorescence assay; format: ADME; in short: as §2
# Cytochrome P450 2C19 = Cytochrome P450 2C19 (Homo sapiens, UniProt P33261); assay: Inhibition of human CYP2C19 by fluorescence assay; format: ADME; in short: as §2
# [12] = Distribution coefficient, log D of the compound at pH 7.4; format: physicochemical; details: octanol/water
# [13] = Cmax in rat blood at 3 mg/kg, po; format: ADME, organism-based; set-up: dose 3 mg/kg, route oral; details: whole blood
# Cytochrome P450 1A2 = target: T2, Cytochrome P450 1A2 (Homo sapiens, UniProt P05177); assay: Inhibition of human CYP1A2 by fluorescence assay; format: ADME; in short: as §2
# T2 sequence (P05177 whole entry): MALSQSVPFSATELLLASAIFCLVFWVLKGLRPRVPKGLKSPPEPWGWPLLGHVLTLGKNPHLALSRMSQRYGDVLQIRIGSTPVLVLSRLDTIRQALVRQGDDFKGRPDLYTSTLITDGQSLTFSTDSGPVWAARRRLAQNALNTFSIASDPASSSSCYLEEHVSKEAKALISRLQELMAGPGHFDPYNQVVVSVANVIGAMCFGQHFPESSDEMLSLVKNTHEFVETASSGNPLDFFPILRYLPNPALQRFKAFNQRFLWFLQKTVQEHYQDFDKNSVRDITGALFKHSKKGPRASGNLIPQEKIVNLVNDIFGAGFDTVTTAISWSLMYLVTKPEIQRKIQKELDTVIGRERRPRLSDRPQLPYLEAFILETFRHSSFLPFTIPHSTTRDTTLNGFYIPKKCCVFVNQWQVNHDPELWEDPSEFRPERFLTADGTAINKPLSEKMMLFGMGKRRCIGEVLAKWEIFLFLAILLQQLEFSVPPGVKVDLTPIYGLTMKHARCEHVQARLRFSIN
# [14] = AUC (0 to t) in rat blood at 3 mg/kg, po; format: ADME, organism-based; set-up: dose 3 mg/kg, route oral; details: whole blood
# Brain [15] = assay: Drug level in Lister Hooded rat assessed per gram of tissue at 150 mg/kg, ip; format: ADME, organism-based; set-up: dose 150 mg/kg, route intraperitoneal; details: in vivo
# In short: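 Male Lister Hooded rats pretreated 30 min before the maximal electroshock threshold test with compound or saline vehicle; picrotoxin served as positive control. Corneal current applied, CC50 about 60-70 mA, 0.1 ms. Brain levels measured in satellite rats sampled immediately after testing.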
# Rattus norvegicus [16] = assay: Neurotoxicity in Lister Hooded rat assessed proconvulsant effect at 150 mg/kg, ip by MEST test; format: toxicity, organism-based; set-up: dose 150 mg/kg, route intraperitoneal; details: in vivo
# In short: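 Male Lister Hooded rats pretreated with compound, saline vehicle or picrotoxin 30 min before corneal electroshock (CC50 about 60–70 mA, 0.1 ms); tonic and tonic-clonic seizure threshold scored; brain concentrations taken from satellite rats sampled right after testing.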
# Rattus norvegicus [17] = assay: Cognitive enhancing effect in Wistar rat assessed as reversal of scopolamine-induced amnesic deficit at 10 to 30 mg/kg, ip by passive avoidance test
# [18] = Blood Clearance in rat at 3 mg/kg, po; format: ADME, organism-based; set-up: dose 3 mg/kg, route oral; details: whole blood; in short: as §1
# Chain of Cytochrome P450 3A4 (P08684 whole entry): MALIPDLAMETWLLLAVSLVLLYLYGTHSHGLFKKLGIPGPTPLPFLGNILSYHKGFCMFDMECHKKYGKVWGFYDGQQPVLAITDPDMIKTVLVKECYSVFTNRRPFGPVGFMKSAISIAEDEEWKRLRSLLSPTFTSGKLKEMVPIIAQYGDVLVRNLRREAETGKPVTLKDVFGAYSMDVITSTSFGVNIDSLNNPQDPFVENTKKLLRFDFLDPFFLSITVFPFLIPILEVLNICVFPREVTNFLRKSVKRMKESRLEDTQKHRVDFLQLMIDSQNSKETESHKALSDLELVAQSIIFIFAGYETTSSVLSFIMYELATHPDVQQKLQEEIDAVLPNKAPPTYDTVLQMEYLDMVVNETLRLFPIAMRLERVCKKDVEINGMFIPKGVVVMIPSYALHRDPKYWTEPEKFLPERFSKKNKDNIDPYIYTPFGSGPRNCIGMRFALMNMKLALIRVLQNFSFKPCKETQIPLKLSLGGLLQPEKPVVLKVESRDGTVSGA
# T1 sequence (P42262 whole entry, canonical isoform): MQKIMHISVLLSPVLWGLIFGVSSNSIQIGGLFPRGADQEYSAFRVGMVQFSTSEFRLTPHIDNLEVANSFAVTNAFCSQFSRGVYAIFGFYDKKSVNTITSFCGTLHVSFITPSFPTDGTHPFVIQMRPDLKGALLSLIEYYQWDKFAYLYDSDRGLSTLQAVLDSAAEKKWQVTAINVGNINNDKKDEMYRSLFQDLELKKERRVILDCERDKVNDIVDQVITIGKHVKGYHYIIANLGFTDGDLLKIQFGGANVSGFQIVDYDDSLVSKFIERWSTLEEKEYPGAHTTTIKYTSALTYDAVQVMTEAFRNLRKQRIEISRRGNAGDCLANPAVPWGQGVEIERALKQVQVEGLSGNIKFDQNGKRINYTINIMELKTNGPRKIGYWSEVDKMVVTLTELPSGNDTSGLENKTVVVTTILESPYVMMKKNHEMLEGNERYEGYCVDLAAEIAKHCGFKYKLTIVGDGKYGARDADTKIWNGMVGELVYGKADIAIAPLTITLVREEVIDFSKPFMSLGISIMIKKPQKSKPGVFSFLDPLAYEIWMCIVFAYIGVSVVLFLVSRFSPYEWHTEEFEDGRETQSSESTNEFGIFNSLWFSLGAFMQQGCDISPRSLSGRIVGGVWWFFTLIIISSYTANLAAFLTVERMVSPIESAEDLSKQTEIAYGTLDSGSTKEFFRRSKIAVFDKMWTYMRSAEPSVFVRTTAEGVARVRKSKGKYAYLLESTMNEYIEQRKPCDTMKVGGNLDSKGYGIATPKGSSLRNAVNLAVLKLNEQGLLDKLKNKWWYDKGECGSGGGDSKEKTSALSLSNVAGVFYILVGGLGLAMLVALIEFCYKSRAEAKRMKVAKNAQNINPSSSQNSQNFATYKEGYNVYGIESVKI
# Chain of Cytochrome P450 2D6 (P10635 whole entry): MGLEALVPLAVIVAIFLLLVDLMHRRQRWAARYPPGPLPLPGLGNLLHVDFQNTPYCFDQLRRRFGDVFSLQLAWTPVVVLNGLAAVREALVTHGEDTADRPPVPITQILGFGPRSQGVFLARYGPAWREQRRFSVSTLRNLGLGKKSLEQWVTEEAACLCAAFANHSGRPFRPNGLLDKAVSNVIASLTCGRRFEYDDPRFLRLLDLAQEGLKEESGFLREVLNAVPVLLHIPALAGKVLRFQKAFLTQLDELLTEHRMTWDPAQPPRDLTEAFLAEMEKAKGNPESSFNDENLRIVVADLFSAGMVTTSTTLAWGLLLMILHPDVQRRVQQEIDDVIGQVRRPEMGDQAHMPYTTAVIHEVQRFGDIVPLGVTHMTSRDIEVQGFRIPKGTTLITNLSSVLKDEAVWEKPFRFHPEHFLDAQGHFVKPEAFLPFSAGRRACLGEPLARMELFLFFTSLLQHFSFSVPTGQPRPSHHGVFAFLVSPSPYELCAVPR
# Chain of Cytochrome P450 2C9 (P11712 whole entry): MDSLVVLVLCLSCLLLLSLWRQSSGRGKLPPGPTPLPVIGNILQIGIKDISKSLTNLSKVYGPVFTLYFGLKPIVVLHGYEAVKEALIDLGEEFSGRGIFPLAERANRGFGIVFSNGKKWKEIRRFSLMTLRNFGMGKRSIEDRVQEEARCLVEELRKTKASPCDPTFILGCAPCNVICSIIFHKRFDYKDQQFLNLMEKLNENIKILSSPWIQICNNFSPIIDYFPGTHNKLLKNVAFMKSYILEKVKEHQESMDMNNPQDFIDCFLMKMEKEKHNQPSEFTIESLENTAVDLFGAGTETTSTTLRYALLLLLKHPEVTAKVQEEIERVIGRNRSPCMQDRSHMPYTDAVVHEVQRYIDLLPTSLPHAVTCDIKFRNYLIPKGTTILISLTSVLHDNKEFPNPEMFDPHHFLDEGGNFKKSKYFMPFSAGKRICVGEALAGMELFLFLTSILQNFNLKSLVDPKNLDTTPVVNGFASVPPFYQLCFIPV
# Chain of Cytochrome P450 2C19 (P33261 whole entry): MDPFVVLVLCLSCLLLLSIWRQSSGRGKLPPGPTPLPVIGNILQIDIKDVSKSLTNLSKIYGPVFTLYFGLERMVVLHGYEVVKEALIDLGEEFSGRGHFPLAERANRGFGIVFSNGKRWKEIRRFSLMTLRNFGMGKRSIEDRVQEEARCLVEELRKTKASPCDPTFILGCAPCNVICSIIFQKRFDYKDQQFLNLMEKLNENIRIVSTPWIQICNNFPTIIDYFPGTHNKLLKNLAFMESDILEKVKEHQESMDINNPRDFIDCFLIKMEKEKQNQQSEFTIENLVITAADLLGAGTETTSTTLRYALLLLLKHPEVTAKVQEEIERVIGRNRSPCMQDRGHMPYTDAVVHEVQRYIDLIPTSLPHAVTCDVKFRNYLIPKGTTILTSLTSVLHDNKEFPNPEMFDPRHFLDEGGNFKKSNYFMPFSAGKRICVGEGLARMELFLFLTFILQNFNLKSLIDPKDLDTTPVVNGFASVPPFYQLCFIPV
SMILES,Activity (Glutamate receptor 2 [1]) [%],IC50 [2] [µM],Papp [4] [×10⁻⁶ cm/s],solubility kinetic [5] [µg/mL],EC50 (Glutamate receptor 2 [6]) [µM],Brain tissue binding (% bound) (Brain [8]) [%],fraction unbound [9],logD [11],IC50 (Cytochrome P450 2C9) [µM],IC50 (Cytochrome P450 2D6) [µM],IC50 (Cytochrome P450 3A4) [µM],IC50 (Cytochrome P450 2C19) [µM],logD [12],Cmax [13] [ng/mL],IC50 (Cytochrome P450 1A2) [µM],AUC(0-t) [14] [ng·h/mL],other results
O=S1(=O)CCCN1Cc1ccc(-n2nc(C(F)(F)F)c3c2CCCC3)cc1,118,> 10,40,12,10,99.5,0.032,3.3,–,–,–,–,–,–,–,–,Kp (in vivo): 2.5; Cmax [3]: 136 ng/mL; CL/F [7]: 41 mL/min/kg; AUC(0-t) [10]: 364 ng·h/mL
O=C1CCCN1Cc1ccc(-n2nc(C(F)(F)F)c3c2COCC3)cc1,116,–,44,123,5.01,94.9,0.057,–,> 10,> 10,> 10,> 10,2.6,331,> 10,824,–
CS(=O)(=O)NCc1ccc(-n2nc(C(F)(F)F)c3c2CCCC3)cc1,112,> 10,33.5,103,7.94,99.2,0.021,2.5,–,–,–,–,–,–,–,–,Kp (in vivo): 1.6; Cmax [3]: 197 ng/mL; Drug uptake (Brain [15]): 5074 ng/g; CL/F [7]: 43 mL/min/kg; Activity (Rattus norvegicus [16]): Non-toxic; AUC(0-t) [10]: 416 ng·h/mL
CC(=O)Cc1ccc(-n2nc(C(F)(F)F)c3c2CCCC3)cc1,111,≤ 1,–,44,3.98,–,–,3,≤ 1,≤ 1,≤ 1,2,–,–,≤ 1,–,–
O=C(C(F)c1ccc(-n2nc(C(F)(F)F)c3c2CCCC3)cc1)N1CCCC1 (stereo not given),98,> 10,–,124,31.6,–,–,3.4,–,–,–,–,–,–,–,–,–
O=C(c1ccc(-n2nc(C(F)(F)F)c3c2CCCC3)cc1)N1CCOCC1,81,> 10,45.5,123,> 20,96.8,0.026,3.1,–,–,–,–,–,–,–,–,Kp (in vivo): 1.2; Cmax [3]: 586 ng/mL; Drug uptake (Brain [15]): 7168 ng/g; CL/F [7]: 14 mL/min/kg; Activity (Rattus norvegicus [16]): Non-toxic; Activity (Rattus norvegicus [17]): inactive; AUC(0-t) [10]: 1980 ng·h/mL
CC(C)S(=O)(=O)NCc1ccc(-n2nc(C(F)(F)F)c3c2CCCC3)cc1,79,> 10,–,11,10,–,–,2.8,–,–,–,–,–,–,–,–,–
O=S(=O)(NCc1ccc(-n2nc(C(F)(F)F)c3c2CCCC3)cc1)C1CC1,112,> 10,–,12,10,–,–,3.2,–,–,–,–,–,–,–,–,–
O=C1CCCN1Cc1ccc(-n2nc(C(F)(F)F)c3c2CCOC3)cc1,138,–,47,215,10,87.9,0.16,–,> 8,> 8,> 8,> 8,2.4,808,> 8,972,CL/F [18]: 41 mL/min/kg
CN1CCc2c(C(F)(F)F)nn(-c3ccc(CN4CCCC4=O)cc3)c2C1,102,–,43,93,39.8,63,0.142,–,> 10,> 10,> 10,> 10,2,131,> 10,294,CL/F [18]: 22 mL/min/kg
O=C(c1ccc(-n2nc(C(F)(F)F)c3c2COCC3)cc1)N1CCCC1,75,–,49,104,100,95.5,0.067,–,> 10,> 10,> 10,> 10,2.6,225,> 10,733,CL/F [18]: 13 mL/min/kg
